Results: ChEMBL document CHEMBL1134465, “Synthesis and evaluation of pteroic acid-conjugated nitroheterocyclic phosphoramidates as folate receptor-targeted alkylating agents” (J Med Chem, 2001)

Key:
A549 [1] = test: In vitro growth inhibition of human lung carcinoma cell line, A549 with low levels of folate receptors; type: functional, cell-based
Procedure, shortened: (§1)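 Cells were seeded and grown 24 h at 37 °C in McCoy's 5A medium with 10% heat-inactivated FBS, penicillin 100 U/mL and streptomycin 100 μg/mL. Drug from DMSO stock was added in the same medium, with final DMSO <1%. Five serial 10-fold dilutions were tested, top final concentration 100 μg/mL.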

A498 [2] = test: In vitro growth inhibition of human kidney carcinoma cell line, A498 with low levels of folate receptors; type: functional, cell-based; procedure, shortened: as §1
HT-29 = test: In vitro growth inhibition of human tumor cell line, HT-29; type: functional, cell-based; procedure, shortened: as §1
[3] = In vitro growth inhibition of human breast adrenocarcinoma cell line, MDA-231 with over expressed folate receptors; type: functional; conditions: MDA-MB-231; procedure, shortened: as §1
MIA PaCa-2 = test: In vitro growth inhibition of human tumor cell line, PACA2; type: functional, cell-based; procedure, shortened: as §1
PC-3 = test: In vitro growth inhibition of human tumor cell line, PC3; type: functional, cell-based; procedure, shortened: as §1
UMUC3 = test: In vitro growth inhibition of human tumor cell line, UMUC3; type: functional, cell-based; procedure, shortened: as §1
A549 [4] = test: In vitro growth inhibition of human lung carcinoma cell line, A549 with low levels of folate receptors in folate deficient medium; type: functional, cell-based
Procedure, shortened: (§2)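 Cells were incubated with drug for 72 h in folate-deficient medium. Drug from DMSO stock was added with final DMSO <1%. Five serial 10-fold dilutions were tested, top final concentration 100 μg/mL. Viable cells were estimated by MTT and IC50 was derived.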

A498 [5] = test: In vitro growth inhibition of human kidney carcinoma cell line, A498 with low levels of folate receptors in folate deficient medium; type: functional, cell-based; procedure, shortened: as §2
[6] = In vitro growth inhibition of human ovarian carcinoma cell line, IGROV with over expressed folate receptors; type: functional; procedure, shortened: as §1
[7] = In vitro growth inhibition of human ovarian carcinoma cell line, IGROV with over expressed folate receptors in folate deficient medium; type: functional; procedure, shortened: as §2
[8] = In vitro growth inhibition of human breast adrenocarcinoma cell line, MDA-231 with over-expressed folate receptors; type: functional; conditions: MDA-MB-231; procedure, shortened: as §1
[9] = In vitro growth inhibition of human breast adrenocarcinoma cell line, MDA-231 with over-expressed folate receptors in folate deficient medium; type: functional; conditions: MDA-MB-231; procedure, shortened: as §2

Row | Structure (SMILES) | IC50 (A549 [1]) | IC50 (A498 [2]) | IC50 (HT-29) | IC50 [3] | IC50 (MIA PaCa-2) | IC50 (PC-3) | IC50 (UMUC3) | IC50 (A549 [4]) | IC50 (A498 [5]) | IC50 [6] | IC50 [7] | IC50 [8] | IC50 [9]
1 | CCCNP(=O)(OCc1ccc([N+](=O)[O-])o1)N(CCCl)CCCl (stereo unspecified) | 1.9 µM | 1.4 µM | 17 µM | 1.9 µM | 450 nM | 2.3 µM | 720 nM |  |  |  |  |  | 
2 | NC(CCCCNP(=O)(OCc1ccc([N+](=O)[O-])o1)N(CCCl)CCCl)C(=O)O (stereo unspecified) | 41 µM | 26 µM | 20 µM | 16 µM | 2400 nM | 21 µM | 620 nM |  |  |  |  |  | 
3 | Nc1nc(O)c2nc(CNc3ccc(C(=O)NC(CCCCNP(=O)(OCc4ccc([N+](=O)[O-])o4)N(CCBr)CCBr)C(=O)O)cc3)cnc2n1 (stereo unspecified) | 11 µM | 11 µM | 0.3 µM |  | 16000 nM | 11 µM | 5200 nM | 23 µM | 19 µM | 830 nM | 570 nM | 8 µM | 3.6 µM
